Measured values as given in ChEMBL document CHEMBL5096186, “Design, Synthesis, and Biological Evaluation of Novel Pyrimido[4,5-b]indole Derivatives Against Gram-Negative Multidrug-Resistant Pathogens” (J Med Chem, 2021).
In brackets after ≈: the same amount, converted by molar mass.

How the values were obtained:
[1] = Metabolic stability in human liver microsome assessed as metabolic bioavailability at 0.1 uM in presence of NADPH incubated upto 60 mins by LC-MS/MS analysis; format: ADME; settings: liver microsomes
In short: (§1)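 Compound at 0.1 μM final, in 0.01% DMSO with 0.005% BSA. Incubated with rat or human liver microsomes at 0.33 mg/mL in 0.1 M Tris-HCl, pH 7.4, with 5 mM MgCl₂ and 1 mM NADPH, at 37 °C. Samples at 0, 7, 17, 30 and 60 min quenched with cold methanol and analysed by LC-MS/MS. Half-life, Cl_int and MF% derived as previously described.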

Escherichia coli [2] = assay: Antibacterial activity against ESBL-producing multidrug resistant Escherichia coli assessed as reduction in bacterial growth incubated for 18 to 20 hrs by CLSI based microdilution method; format: functional; settings: time 18-20 hrs
In short: (§2)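 Broth microdilution per CLSI. Compounds dissolved in DMSO (levofloxacin and meropenem in water) as 64 μg/mL stock, then serial twofold dilutions in broth giving 64 to 0.008 μg/mL. […] Clinical isolates tested as several strains per group; racemic GP-1 served as positive control; values given as MIC ranges.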

Klebsiella pneumoniae [3] = assay: Antibacterial activity agains wild type Klebsiella pneumoniae ATCC BAA-1705 assessed as reduction in bacterial growth incubated for 18 to 20 hrs by CLSI based microdilution method; format: functional; settings: time 18-20 hrs
In short: (§3)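 CLSI broth microdilution. Compounds in DMSO (levofloxacin and meropenem in water), serial twofold dilutions in broth, 64 to 0.008 μg/mL. […] Results reported as MIC ranges across strains.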

[4] = target: Voltage-gated inwardly rectifying potassium channel KCNH2 (Homo sapiens, UniProt Q12809); assay: Inhibition of hERG potassium channel assessed as […] at -80 mV holding potential incubated for 120 seconds by whole cell-automated voltage clamp analysis assay; format: toxicity
In short: (§4)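 Automated whole-cell patch clamp, holding potential −80 mV. Voltage protocol applied every 20 s. Baseline set with external solution containing 0.1% DMSO and stabilised 3 min. Compound applied until steady state, at least 3 min, then washout. Maximum tested concentration 40 μM, or 3 μM for cisapride as positive control.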

Pseudomonas aeruginosa [5] = assay: Antibacterial activity against wild type Pseudomonas aeruginosa ATCC 27853 assessed as reduction in bacterial growth incubated for 18 to 20 hrs by CLSI based microdilution method; format: functional; settings: time 18-20 hrs; in short: as §3
[6] = Elimination half life in Sprague-Dawley rat at 4 mg/kg, iv measured upto 24 hrs by LC-MS/MS analysis; format: ADME, organism-based; settings: in vivo, read-out: beta t1/2 (converted)
In short: (§5)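 Male Sprague-Dawley rats, n = 3 per group, single intravenous dose. For 4 mg/kg: 180–280 g rats, vehicle 5% DMSO + 5% EtOH + 40% PEG300 + 50% saline, blood from the retrobulbar vein at 0.05–24 h. For 5 and 20 mg/kg: 180–300 g rats, vehicle 5% DMSO + 5% solutol + 90% saline, sampled at 0.083–24 h. Plasma quantified by LC/MS/MS. Parameters from mean plasma concentration by noncompartmental analysis; values are mean ± standard deviation.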

[7] = Metabolic stability in human liver microsome assessed as intrinsic clearance at 0.1 uM in presence of NADPH incubated upto 60 mins by LC-MS/MS analysis; format: ADME; settings: microsomes, 1 h; in short: as §1
[8] = Metabolic stability in rat liver microsome assessed as intrinsic clearance at 0.1 uM in presence of NADPH incubated upto 60 mins by LC-MS/MS analysis; format: ADME; settings: microsomes, 1 h; in short: as §1
[9] = AUC (0 to infinity) in Sprague-Dawley rat at 4 mg/kg, iv measured upto 24 hrs by LC-MS/MS analysis; format: ADME, organism-based; parameters: time < 24 hrs, dose 4 mg/kg, route iv; settings: in vivo; in short: as §5
Acinetobacter baumannii [10] = assay: Antibacterial activity against wild type Acinetobacter baumannii NCTC 13304 assessed as reduction in bacterial growth incubated for 18 to 20 hrs by CLSI based microdilution method; format: functional; settings: time 18-20 hrs; in short: as §2
[11] = system: Staphylococcus epidermidis; assay: Antibacterial activity against methicillin-sensitive Staphylococcus epidermidis strains 15 1 to 4 assessed as reduction in bacterial growth incubated for 18 to 20 hrs by CLSI based microdilution method; format: functional; settings: time 18-20 hrs; in short: as §2
[12] = Metabolic stability in human liver microsome assessed as elimination half life at 0.1 uM in presence of NADPH incubated upto 60 mins by LC-MS/MS analysis; format: ADME; settings: liver microsomes, read-out: beta t1/2; in short: as §1
[13] = target: hERG (KCNH2) potassium channel (Homo sapiens, UniProt Q12809); assay: Inhibition of hERG potassium channel assessed as maximum inhibition rate at 40 uM at -80 mV holding potential incubated for 120 seconds by whole cell-automated voltage clamp analysis assay relative to control; format: toxicity; settings: time 120 sec; in short: as §4
[14] = Clearance in Sprague-Dawley rat at 4 mg/kg, iv measured upto 24 hrs by LC-MS/MS analysis; format: ADME, organism-based; settings: in vivo; in short: as §5
Staphylococcus aureus = assay: Antibacterial activity against methicillin-sensitive Staphylococcus aureus strains 15 1 to 4 assessed as reduction in bacterial growth incubated for 18 to 20 hrs by CLSI based microdilution method; format: functional; settings: time 18-20 hrs; in short: as §2
Pseudomonas aeruginosa [15] = assay: Antibacterial activity against IMP4-producing multidrug resistant Pseudomonas aeruginosa assessed as reduction in bacterial growth incubated for 18 to 20 hrs by CLSI based microdilution method; format: functional; settings: time 18-20 hrs; in short: as §2
Escherichia coli [16] = assay: Antibacterial activity against Escherichia coli ATCC 35218 strains 15 1 to 3 assessed as reduction in bacterial growth incubated for 18 to 20 hrs by CLSI based microdilution method; format: functional; settings: time 18-20 hrs; in short: as §3
Escherichia coli [17] = assay: Antibacterial activity against multidrug resistant wild type Escherichia coli ATCC BAA-2340 assessed as reduction in bacterial growth incubated for 18 to 20 hrs by CLSI based microdilution method; format: functional; settings: time 18-20 hrs; in short: as §2
Acinetobacter baumannii [18] = assay: Antibacterial activity agains OXA23-producing multidrug resistant Acinetobacter baumannii assessed as reduction in bacterial growth incubated for 18 to 20 hrs by CLSI based microdilution method; format: functional; settings: time 18-20 hrs; in short: as §2
Klebsiella pneumoniae [19] = assay: Antibacterial activity agains wild type Klebsiella pneumoniae ATCC BAA-2470 assessed as reduction in bacterial growth incubated for 18 to 20 hrs by CLSI based microdilution method; format: functional; settings: time 18-20 hrs; in short: as §2
Klebsiella pneumoniae [20] = assay: Antibacterial activity against KPC2-producing multidrug resistant Klebsiella pneumoniae assessed as reduction in bacterial growth incubated for 18 to 20 hrs by CLSI based microdilution method; format: functional; settings: time 18-20 hrs; in short: as §2
[21] = Metabolic stability in rat liver microsome assessed as elimination half life at 0.1 uM in presence of NADPH incubated upto 60 mins by LC-MS/MS analysis; format: ADME; settings: liver microsomes, read-out: beta t1/2; in short: as §1
[22] = Metabolic stability in rat liver microsome assessed as metabolic bioavailability at 0.1 uM in presence of NADPH incubated upto 60 mins by LC-MS/MS analysis; format: ADME; settings: liver microsomes; in short: as §1
[23] = Volume of distribution at the steady state in Sprague-Dawley rat at 4 mg/kg, iv measured upto 24 hrs by LC-MS/MS analysis; format: ADME, organism-based; settings: in vivo, read-out: Vdss; in short: as §5
Pseudomonas aeruginosa [24] = assay: Antibacterial activity against multidrug resistant Pseudomonas aeruginosa strains 15 1 to 3 assessed as reduction in bacterial growth incubated for 18 to 20 hrs by CLSI based microdilution method; format: functional; settings: time 18-20 hrs; in short: as §2
Escherichia coli [25] = assay: Antibacterial activity against ESBL-producing Escherichia coli ATCC 35218 strains 15 1 to 3 assessed as reduction in bacterial growth incubated for 18 to 20 hrs by CLSI based microdilution method; format: functional; settings: time 18-20 hrs; in short: as §3
Escherichia coli [26] = assay: Antibacterial activity against multidrug resistant wild type Escherichia coli NCTC 13353 assessed as reduction in bacterial growth incubated for 18 to 20 hrs by CLSI based microdilution method; format: functional; settings: time 18-20 hrs; in short: as §2
[27] = MRT in Sprague-Dawley rat at 4 mg/kg, iv measured upto 24 hrs by LC-MS/MS analysis; format: ADME, organism-based; settings: in vivo; in short: as §5

Chain of hERG (KCNH2) potassium channel (Q12809 whole entry): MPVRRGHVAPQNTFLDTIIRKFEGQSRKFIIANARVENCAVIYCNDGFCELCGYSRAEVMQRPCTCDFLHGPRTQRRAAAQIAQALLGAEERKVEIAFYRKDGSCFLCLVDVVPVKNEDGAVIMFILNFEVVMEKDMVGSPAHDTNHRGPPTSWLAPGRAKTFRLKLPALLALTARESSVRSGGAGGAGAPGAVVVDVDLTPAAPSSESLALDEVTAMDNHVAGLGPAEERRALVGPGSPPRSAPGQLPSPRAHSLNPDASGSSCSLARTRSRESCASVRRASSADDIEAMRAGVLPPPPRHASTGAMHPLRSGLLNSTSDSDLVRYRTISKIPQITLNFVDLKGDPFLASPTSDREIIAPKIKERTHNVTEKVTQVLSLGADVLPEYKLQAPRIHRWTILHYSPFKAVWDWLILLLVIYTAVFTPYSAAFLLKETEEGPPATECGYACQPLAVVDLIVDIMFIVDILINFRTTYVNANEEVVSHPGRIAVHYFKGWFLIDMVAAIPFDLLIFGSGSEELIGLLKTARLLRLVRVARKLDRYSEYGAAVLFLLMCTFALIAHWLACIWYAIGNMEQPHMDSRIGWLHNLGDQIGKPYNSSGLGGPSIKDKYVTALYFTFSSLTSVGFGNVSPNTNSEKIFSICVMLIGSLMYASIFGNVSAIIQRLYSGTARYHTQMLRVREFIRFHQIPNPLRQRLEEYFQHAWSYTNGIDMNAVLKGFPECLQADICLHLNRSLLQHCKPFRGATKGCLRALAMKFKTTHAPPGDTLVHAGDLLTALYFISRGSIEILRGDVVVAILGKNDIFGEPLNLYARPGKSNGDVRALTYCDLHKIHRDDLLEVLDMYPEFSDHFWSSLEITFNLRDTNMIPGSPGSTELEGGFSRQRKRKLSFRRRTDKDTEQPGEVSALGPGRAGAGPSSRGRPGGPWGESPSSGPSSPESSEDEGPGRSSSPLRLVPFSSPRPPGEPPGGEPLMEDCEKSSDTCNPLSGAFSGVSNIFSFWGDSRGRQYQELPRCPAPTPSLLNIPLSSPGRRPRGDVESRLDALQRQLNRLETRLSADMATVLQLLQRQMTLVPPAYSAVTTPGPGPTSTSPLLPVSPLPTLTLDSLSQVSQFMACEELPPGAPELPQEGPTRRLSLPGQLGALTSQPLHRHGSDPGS
Chain of Voltage-gated inwardly rectifying potassium channel KCNH2 (Q12809 whole entry): as above

| Structure (SMILES) | Fh at 1 h, 0.1 µM [1] [%] | MIC (Escherichia coli [2]) [µg/mL] | MIC (Klebsiella pneumoniae [3]) [µg/mL] | IC50 [4] [µM] | MIC (Pseudomonas aeruginosa [5]) [µg/mL] | half-life [6] [h] | CLH [7] [mL/min/g] | CLH [8] [mL/min/g] | AUC(0-inf) [9] [ng·h/mL] | MIC (Acinetobacter baumannii [10]) [µg/mL] | MIC [11] [µg/mL] | half-life at 0.1 µM [12] [h] | inhibition at 2 min, 40 µM [13] [%] | clearance [14] [mL/min/kg] | MIC (Staphylococcus aureus) [µg/mL] | MIC (Pseudomonas aeruginosa [15]) [µg/mL] | MIC (Escherichia coli [16]) [µg/mL] | MIC (Escherichia coli [17]) [µg/mL] | MIC (Acinetobacter baumannii [18]) [µg/mL] | MIC (Klebsiella pneumoniae [19]) [µg/mL] | also measured |
| --- | --- | --- | --- | --- | --- | --- | --- | --- | --- | --- | --- | --- | --- | --- | --- | --- | --- | --- | --- | --- | --- |
| CCCC(CN)=C1CN(c2nc(Oc3cnc(C)nc3)nc3[nH]c4c(NC)cc(F)cc4c23)C1 | 30.7 | 1 (≈ 2.16 µM) | 8 (≈ 17.3 µM) | 51.5 | 4 (≈ 8.65 µM) | 4.7 | 44.3 | 84.4 | 778 | 1 (≈ 2.16 µM) | < 0.008 | 0.792 | 50.6 | 86.8 | < 0.008 | 4 (≈ 8.65 µM) | 0.06 (≈ 0.13 µM) | 1 (≈ 2.16 µM) | 0.5 (≈ 1.08 µM) | 4 (≈ 8.65 µM) | MIC (Klebsiella pneumoniae [20]): 4 µg/mL (≈ 8.65 µM); half-life at 0.1 µM [21]: 0.415 h; Fh at 1 h, 0.1 µM [22]: 34.5%; Vd [23]: 22.5 L/kg; MIC (Pseudomonas aeruginosa [24]): 2 µg/mL (≈ 4.32 µM); MIC (Escherichia coli [25]): 0.125 µg/mL (≈ 0.27 µM); MIC (Escherichia coli [26]): 0.5 µg/mL (≈ 1.08 µM); MRT [27]: 4.4 h |
| CNc1cc(F)cc2c1[nH]c1nc(Oc3cnc(C)nc3)nc(N3CC(=C(C)C(C)N)C3)c12 (racemic) | 82.2 | 0.5 (≈ 1.11 µM) | 8 (≈ 17.8 µM) | > 40 | 2 (≈ 4.46 µM) | 5.7 | 4.25 | 126 | 1510 | 0.5 (≈ 1.11 µM) | < 0.008 | 8.23 | 37 | 44.1 | < 0.008 | 4 (≈ 8.92 µM) | 0.25 (≈ 0.557 µM) | 0.5 (≈ 1.11 µM) | 0.25 (≈ 0.557 µM) | 2 (≈ 4.46 µM) | MIC (Klebsiella pneumoniae [20]): 2 µg/mL (≈ 4.46 µM); half-life at 0.1 µM [21]: 0.278 h; Fh at 1 h, 0.1 µM [22]: 26.1%; Vd [23]: 12.3 L/kg; MIC (Pseudomonas aeruginosa [24]): 1 µg/mL (≈ 2.23 µM); MIC (Escherichia coli [25]): 0.5 µg/mL (≈ 1.11 µM); MIC (Escherichia coli [26]): 0.25 µg/mL (≈ 0.557 µM); MRT [27]: 4.7 h |
| CNc1cc(F)cc2c1[nH]c1nc(Oc3cnc(C)nc3)nc(N3CC(=CC(C)N)C3)c12 (centres undefined) | 50 | 1 (≈ 2.3 µM) | 8 (≈ 18.4 µM) | > 40 | 4 (≈ 9.21 µM) | 9 | 19.6 | 180.9 | 836 | 0.5 (≈ 1.15 µM) | < 0.008 | 1.78 | 32.3 | 81.5 | < 0.008 | 8 (≈ 18.4 µM) | 0.06 (≈ 0.138 µM) | 1 (≈ 2.3 µM) | 0.5 (≈ 1.15 µM) | 4 (≈ 9.21 µM) | MIC (Klebsiella pneumoniae [20]): 4 µg/mL (≈ 9.21 µM); half-life at 0.1 µM [21]: 0.2 h; Fh at 1 h, 0.1 µM [22]: 19.7%; Vd [23]: 33.4 L/kg; MIC (Pseudomonas aeruginosa [24]): 0.5 µg/mL (≈ 1.15 µM); MIC (Escherichia coli [25]): 0.125 µg/mL (≈ 0.288 µM); MIC (Escherichia coli [26]): 0.5 µg/mL (≈ 1.15 µM); MRT [27]: 6.8 h |
